# Test results from ChEMBL document CHEMBL3108749, “Discovery of a non-estrogenic irreversible inhibitor of 17β-hydroxysteroid dehydrogenase type 1 from 3-substituted-16β-(m-carbamoylbenzyl)-estradiol derivatives” (J Med Chem, 2014).
# How the values were obtained:
# [1] = system: MCF7; test: Cytotoxicity against human estrogen-starved estrogen-sensitive MCF7 cells assessed as cell growth at 1 uM after 7 days by MTS assay relative to control; assay type: functional; details: MCF7, 168 h, read-out: Activity
# Method in brief: (§1)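 MCF-7 (DMEM-F12) or T-47D (RPMI) cells are kept in medium with insulin (50 ng/mL) and 5% dextran-coated charcoal-treated FBS, seeded at 3000 cells/well. After 48 h, medium is replaced with medium containing compound, renewed every two days, and cells grow seven days. Growth is read by CellTiter 96 aqueous (MTS) assay as % proliferation vs basal control (0%). Scored −/+/++/+++ bands.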
# [2] = system: MCF7; test: Cytotoxicity against human estrogen-starved estrogen-sensitive MCF7 cells assessed as cell growth at 0.1 uM after 7 days by MTS assay relative to control; assay type: functional; details: MCF7, 168 h, read-out: Activity; method in brief: as §1
# [3] = target: T1, 17-beta-hydroxysteroid dehydrogenase type 1 (Homo sapiens) (UniProt P14061); test: Inhibition of 17-beta HSD1 in human T47D cells assessed as transformation of [14C]E1 to [14C]E2 at 0.1 uM after 24 hrs by thin layer chromatography; assay type: cell-based
# T1 sequence (whole entry): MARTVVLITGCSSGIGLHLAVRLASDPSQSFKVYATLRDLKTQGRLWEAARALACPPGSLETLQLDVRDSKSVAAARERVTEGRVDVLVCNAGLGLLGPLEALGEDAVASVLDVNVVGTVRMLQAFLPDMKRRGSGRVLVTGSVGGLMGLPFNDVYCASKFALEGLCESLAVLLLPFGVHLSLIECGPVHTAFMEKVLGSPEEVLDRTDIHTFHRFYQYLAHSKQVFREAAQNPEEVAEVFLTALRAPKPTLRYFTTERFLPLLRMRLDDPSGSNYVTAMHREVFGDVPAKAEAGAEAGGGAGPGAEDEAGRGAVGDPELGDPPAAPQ
# Method in brief: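 T-47D cells (endogenous 17β-HSD1) are seeded at 3000 cells/well in RPMI with insulin (50 ng/mL) and 5% charcoal-stripped FBS. After 24 h, compound (from EtOH stock, 0.1 μM final) is added with [14C]-E1 (60 nM) for 24 h. Steroids are extracted into diethyl ether, separated by silica TLC (toluene/acetone 4:1) and quantified. Mean ± SD of ≥2 independent experiments in triplicate.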
# [4] = target: T2, 3-keto-steroid reductase/17-beta-hydroxysteroid dehydrogenase 7 (Homo sapiens) (UniProt P56937); test: Inhibition of 17-beta HSD7 (unknown origin) transfected in HEK293 cells using [14C]E1 as substrate at 10 uM; assay type: cell-based
# T2 sequence (whole entry): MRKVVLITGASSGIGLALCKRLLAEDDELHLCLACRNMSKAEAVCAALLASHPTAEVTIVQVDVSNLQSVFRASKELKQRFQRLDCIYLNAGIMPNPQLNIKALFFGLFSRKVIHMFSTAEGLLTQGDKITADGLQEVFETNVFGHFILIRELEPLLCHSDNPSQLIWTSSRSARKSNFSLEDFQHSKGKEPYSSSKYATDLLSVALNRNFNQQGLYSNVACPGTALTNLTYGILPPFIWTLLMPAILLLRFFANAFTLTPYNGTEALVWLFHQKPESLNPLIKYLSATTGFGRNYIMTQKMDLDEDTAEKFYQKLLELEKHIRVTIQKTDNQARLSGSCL
# Method in brief: (§2)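 Stably transfected HEK-293 cells in stripped-serum MEM with G418 and insulin, seeded 48 h. Then treated with compound in DMSO (<0.5% final) plus 60 nM substrate: [14C]-E2 for 17β-HSD2, [14C]-E1 for 17β-HSD7 and 17β-HSD12. Stopped at 12–25% substrate conversion; ether extraction, TLC, radiolabel quantification; triplicates, at least two experiments.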
# [5] = target: T3, 17-beta-hydroxysteroid dehydrogenase type 2 (Homo sapiens) (UniProt P37059); test: Inhibition of 17-beta HSD2 (unknown origin) transfected in HEK293 cells using [14C]E2 as substrate at 10 uM; assay type: cell-based; method in brief: as §2
# T3 sequence (whole entry): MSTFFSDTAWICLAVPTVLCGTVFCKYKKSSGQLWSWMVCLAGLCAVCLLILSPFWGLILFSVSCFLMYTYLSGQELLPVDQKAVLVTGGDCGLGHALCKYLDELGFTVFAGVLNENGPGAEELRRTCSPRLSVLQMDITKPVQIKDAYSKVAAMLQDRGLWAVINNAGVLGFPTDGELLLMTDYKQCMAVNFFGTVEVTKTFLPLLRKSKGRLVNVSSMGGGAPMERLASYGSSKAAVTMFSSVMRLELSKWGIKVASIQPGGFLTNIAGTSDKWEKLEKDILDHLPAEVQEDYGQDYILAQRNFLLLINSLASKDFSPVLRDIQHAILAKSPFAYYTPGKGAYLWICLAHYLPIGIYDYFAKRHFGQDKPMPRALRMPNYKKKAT
# [6] = target: T4, Very-long-chain 3-oxoacyl-CoA reductase (Homo sapiens) (UniProt Q53GQ0); test: Inhibition of 17-beta HSD12 (unknown origin) transfected in HEK293 cells using [14C]E1 as substrate at 10 uM; assay type: cell-based; method in brief: as §2
# T4 sequence (whole entry): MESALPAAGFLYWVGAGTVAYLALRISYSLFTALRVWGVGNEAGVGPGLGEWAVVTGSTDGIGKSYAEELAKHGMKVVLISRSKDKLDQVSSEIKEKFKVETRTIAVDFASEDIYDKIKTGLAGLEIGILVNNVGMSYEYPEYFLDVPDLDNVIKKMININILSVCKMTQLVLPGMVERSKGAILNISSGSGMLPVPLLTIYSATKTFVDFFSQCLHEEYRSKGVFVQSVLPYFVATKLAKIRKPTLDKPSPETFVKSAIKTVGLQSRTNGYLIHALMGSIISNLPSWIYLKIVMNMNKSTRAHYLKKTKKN
# [7] = target: Cytochrome P450 3A4 (Homo sapiens, UniProt P08684); test: Inhibition of CYP3A4 (unknown origin) by fluorescence assay; assay type: ADME
# Chain of Cytochrome P450 3A4 (P08684 whole entry): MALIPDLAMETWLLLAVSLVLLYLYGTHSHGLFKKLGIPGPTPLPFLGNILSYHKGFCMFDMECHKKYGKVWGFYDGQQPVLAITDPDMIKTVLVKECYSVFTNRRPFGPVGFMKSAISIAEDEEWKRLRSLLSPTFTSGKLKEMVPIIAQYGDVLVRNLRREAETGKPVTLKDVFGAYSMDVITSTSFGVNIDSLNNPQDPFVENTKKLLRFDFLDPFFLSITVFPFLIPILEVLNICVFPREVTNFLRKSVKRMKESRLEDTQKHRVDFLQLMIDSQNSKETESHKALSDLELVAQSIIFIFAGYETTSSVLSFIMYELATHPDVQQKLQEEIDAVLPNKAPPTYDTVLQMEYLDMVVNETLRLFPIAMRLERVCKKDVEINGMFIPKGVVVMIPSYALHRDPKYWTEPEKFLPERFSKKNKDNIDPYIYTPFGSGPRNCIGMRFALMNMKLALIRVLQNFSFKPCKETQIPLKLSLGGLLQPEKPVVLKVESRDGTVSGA
# Method in brief: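 Commercial CYP3A4 kit with dibenzylfluorescein as substrate, read by fluorescence of its enzymatic product. Compound dissolved in DMSO/acetonitrile (5:95). IC50 from means of at least two experiments in triplicate.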
# [8] = system: T47D; test: Cytotoxicity against human estrogen-starved estrogen-sensitive T47D cells assessed as cell growth at 0.1 uM after 7 days by MTS assay relative to control; assay type: functional; details: 168 h, read-out: Activity; method in brief: as §1
# [9] = system: T47D; test: Cytotoxicity against human estrogen-starved estrogen-sensitive T47D cells assessed as cell growth at 1 uM after 7 days by MTS assay relative to control; assay type: functional; details: 168 h, read-out: Activity; method in brief: as §1
Structure (SMILES),inhibition [3] [%],percent proliferation above basal control at 1 µM [1] [%],percent proliferation above basal control at 0.1 µM [2] [%],other results
C[C@]12CC[C@@H]3c4ccc(CN5CCCC5)cc4CC[C@H]3[C@@H]1C[C@H](Cc1cccc(C(N)=O)c1)[C@@H]2O,10,5,0,
CCCN(CC)Cc1ccc2c(c1)CC[C@@H]1[C@@H]2CC[C@]2(C)[C@@H](O)[C@@H](Cc3cccc(C(N)=O)c3)C[C@@H]12,14,0,0,
CCCCCCCN(C)[C@H]1CC[C@H]2C3CC[C@H]4NC(=O)CC[C@]4(C)[C@H]3CC[C@]12C (stereo partly drawn),,,,inhibition [4]: 81%
C[C@]12CC[C@@H]3c4ccc(O)cc4CC[C@H]3[C@@H]1C[C@H](Cc1cccc(C(N)=O)c1)[C@@H]2O,72,> 30,> 30,inhibition [5]: 0%; inhibition [4]: 0%; inhibition [6]: 6%; IC50 [7]: 1500 nM
C[C@]12CC[C@@H]3c4ccc(B(O)O)cc4CC[C@H]3[C@@H]1C[C@H](Cc1cccc(C(N)=O)c1)[C@@H]2O,36,> 30,> 30,
C[C@]12CC[C@@H]3c4ccc(C(=O)N5CCCC5)cc4CC[C@H]3[C@@H]1C[C@H](Cc1cccc(C(N)=O)c1)[C@@H]2O,3,0,0,
C[C@]12CC[C@@H]3c4ccc(CCc5ccccc5)cc4CC[C@H]3[C@@H]1C[C@H](Cc1cccc(C(N)=O)c1)[C@@H]2O,17,,,percent proliferation above basal control at 0.1 µM [8]: 0%; % proliferation above basal control (0% = control) at 1 µM [9]: 0%
CCCN(CC)C(=O)c1ccc2c(c1)CC[C@@H]1[C@@H]2CC[C@]2(C)[C@@H](O)[C@@H](Cc3cccc(C(N)=O)c3)C[C@@H]12,10,0,0,
CN(C)C(=O)c1ccc2c(c1)CC[C@@H]1[C@@H]2CC[C@]2(C)[C@@H](O)[C@@H](Cc3cccc(C(N)=O)c3)C[C@@H]12,1,15,5,
C[C@]12CC[C@@H]3c4ccc(CO)cc4CC[C@H]3[C@@H]1C[C@H](Cc1cccc(C(N)=O)c1)[C@@H]2O,,5,0,

# Second part, led by results:
inhibition [3] [%],Structure (SMILES),percent proliferation above basal control at 1 µM [1] [%],percent proliferation above basal control at 0.1 µM [2] [%],other results
11,CNC(=O)Cc1ccc2c(c1)CC[C@@H]1[C@@H]2CC[C@]2(C)[C@@H](O)[C@@H](Cc3cccc(C(N)=O)c3)C[C@@H]12,0,0,
30,C[C@]12CC[C@@H]3c4ccc(CBr)cc4CC[C@H]3[C@@H]1C[C@H](Cc1cccc(C(N)=O)c1)[C@@H]2O,0,0,
7,C[C@]12CC[C@@H]3c4ccc(CC(=O)O)cc4CC[C@H]3[C@@H]1C[C@H](Cc1cccc(C(N)=O)c1)[C@@H]2O,5,0,
31,C[C@]12CC[C@@H]3c4ccc(N)cc4CC[C@H]3[C@@H]1C[C@H](Cc1cccc(C(N)=O)c1)[C@@H]2O,5,0,
2,C[C@]12CC[C@@H]3c4ccc(C(N)=O)cc4CC[C@H]3[C@@H]1C[C@H](Cc1cccc(C(N)=O)c1)[C@@H]2O,15,0,
10,C[C@]12CC[C@@H]3c4ccc(F)cc4CC[C@H]3[C@@H]1C[C@H](Cc1cccc(C(N)=O)c1)[C@@H]2O,5,0,
18,C[C@]12CC[C@@H]3c4ccc(CCO)cc4CC[C@H]3[C@@H]1C[C@H](Cc1cccc(C(N)=O)c1)[C@@H]2O,5,5,
12,C[C@]12CC[C@@H]3c4ccc(CCCl)cc4CC[C@H]3[C@@H]1C[C@H](Cc1cccc(C(N)=O)c1)[C@@H]2O,,,percent proliferation above basal control at 0.1 µM [8]: 0%; % proliferation above basal control (0% = control) at 1 µM [9]: 0%
54,C[C@]12CC[C@@H]3c4ccc(CCI)cc4CC[C@H]3[C@@H]1C[C@H](Cc1cccc(C(N)=O)c1)[C@@H]2O,,,percent proliferation above basal control at 0.1 µM [8]: 0%; % proliferation above basal control (0% = control) at 1 µM [9]: 0%
19,CN(C)Cc1ccc2c(c1)CC[C@@H]1[C@@H]2CC[C@]2(C)[C@@H](O)[C@@H](Cc3cccc(C(N)=O)c3)C[C@@H]12,0,0,
6,CCc1ccc2c(c1)CC[C@@H]1[C@@H]2CC[C@]2(C)[C@@H](O)[C@@H](Cc3cccc(C(N)=O)c3)C[C@@H]12,0,0,
3,C[C@]12CC[C@@H]3c4ccc(C(=O)O)cc4CC[C@H]3[C@@H]1C[C@H](Cc1cccc(C(N)=O)c1)[C@@H]2O,> 30,5,
44,C[C@]12CC[C@@H]3c4ccc(CN)cc4CC[C@H]3[C@@H]1C[C@H](Cc1cccc(C(N)=O)c1)[C@@H]2O,> 30,> 30,
20,C[C@]12CC[C@@H]3c4ccc(CCCO)cc4CC[C@H]3[C@@H]1C[C@H](Cc1cccc(C(N)=O)c1)[C@@H]2O,,,percent proliferation above basal control at 0.1 µM [8]: 0%; % proliferation above basal control (0% = control) at 1 µM [9]: 5%
